WNV protease inh: WNV NS2B-NS3 proteinase inhibition | P06935 | WNV NS2B-NS3 protease, fluorogenic substrate Ex360/Em465; active compounds read low | z-score (test concentration not listed) | 65,000 tested, 0.18% active; in the data active = z-score below about -3
E coli WT exp: blocks growth of wild type E. coli BW25113; OD600 absorbance; growth inhibition, % at 100 µM; 98,000 tested, 0.15% active; AID 710;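 active = growth inhibition above about 50% at one test dose, limit read from the data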;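 also: growth measured after 20 h incubation at 37 °C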
Ecoli tolC: growth inhibitors of E. coli BW25113 tolC mutant. 65,000 tested, 2.2% active. growth inhibition, % at 10 µM (by protocol). OD615;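 active = growth inhibition at or above a cutoff equal to the mean over every tested compound plus 3 SD, cut at about 60% in these data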;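 also: growth measured after 20 h incubation at 37 °C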
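Test system: tolC-deleted E. coli BW25113; medium: LB with kanamycin 50 µg/mL; compound: single-point testing at 10 µM; incubation: 20 h compound exposure of bacteria at 37 °C; signal: OD at 615 nm; evaluation: growth inhibition in percent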
M1 agonist: agonists of M1 muscarinic receptor. CHO-M1 cells, Fluo-4 calcium fluorescence, agonist mode; active compounds read high. B-score at 10 µM. 64,000 tested, 3% active. AID 626;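 active = fluorescence rise, raw or as B-score row- and column-corrected plate score, outside the 99.7% band of its plate's samples, either direction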
AP complement: orthogonal test for alternative complement pathway inhibitors | Human serum alternative complement pathway, LPS-coated ELISA, C3 deposition; tested in compound mixtures | inhibition, % at 5 µM | 62,000 tested, 0.08% active | AID 1235;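 active = inhibition above 30% in each of the two pooled mixtures holding the compound, so the lower value exceeds 30%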;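 also: 0% = serum in Mg-EGTA without compound and 100% = EDTA serum blank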
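Test system – human serum alternative complement pathway, C3 deposition on LPS-coated wells · Buffer or medium – diluted human serum in Mg2+-EGTA GVB++ · Compound dosing – 5 µM each compound, pools of ten, 50 µM per pool · Schedule – 1 h serum-compound exposure at 37 °C · Measured by – Anti-C3 ELISA, OD 450 nm · Read-out basis – percent inhibition of C3 deposition onto LPS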
M1 antagonist: M1 muscarinic receptor (rat) antagonism; P08482; CHO-M1 cells, Fluo-4 calcium, ACh EC80 antagonist mode; active compounds read low; B-score at 10 µM; 64,000 tested, 3.4% active; AID 628;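 active = calcium fluorescence response, raw or row-and-column corrected B-score, differing from the plate sample mean either way at a set confidence level, mostly lower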
M1 ag confirm: rat M1 muscarinic agonism, confirmation. shares compounds with M1 agonist. CHO-M1 cells, Fluo-4 calcium fluorescence, agonist mode; actives lie on both sides. fluorescence change (max-min) at 10 µM. 1,700 tested, 19% active;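 active = fluorescence change differs from the solvent-only DMSO control mean at a set confidence level in both duplicate runs; inconclusive = differs from solvent-only control mean in just one of two runs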;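 also: an EC20 dose of acetylcholine follows compound addition during the same imaging run; raw fluorescence intensity difference in instrument units with no normalization to controls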
M4 ag counter: activates rat M4 receptor in counter-screen for M1 agonists. shares compounds with M1 agonist. CHO M4/Gqi5 cells, Fluo-4 calcium fluorescence, agonist mode; actives lie on both sides. fluorescence change (max-min) at 10 µM. 1,700 tested, 9% active. AID 1741;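 active = fluorescence change differing from the plate's solvent-only control wells at 99.7% confidence in both duplicates, whether higher or lower; inconclusive = differs from solvent controls in only one of two duplicates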
Target sequence (P08485 whole entry, looked up): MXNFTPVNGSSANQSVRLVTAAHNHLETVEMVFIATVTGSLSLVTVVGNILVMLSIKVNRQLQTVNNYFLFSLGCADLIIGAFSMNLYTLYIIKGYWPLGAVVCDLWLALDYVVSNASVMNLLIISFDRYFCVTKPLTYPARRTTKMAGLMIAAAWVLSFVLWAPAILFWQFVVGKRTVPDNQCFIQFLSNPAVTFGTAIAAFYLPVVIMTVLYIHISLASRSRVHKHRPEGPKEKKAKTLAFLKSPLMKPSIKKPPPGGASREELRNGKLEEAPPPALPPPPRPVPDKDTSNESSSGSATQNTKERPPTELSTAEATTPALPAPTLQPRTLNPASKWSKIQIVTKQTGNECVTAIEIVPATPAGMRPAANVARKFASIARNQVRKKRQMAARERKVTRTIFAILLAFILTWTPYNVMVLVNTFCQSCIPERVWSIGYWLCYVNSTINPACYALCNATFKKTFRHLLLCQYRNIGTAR
Numbers without * were called inactive; ? = inconclusive; nt = not tested or not shown. Most compounds without a hit are left out; they make up all but 5.2% or so of the library.

SMILES	WNV protease inh	E coli WT exp	Ecoli tolC	M1 agonist	AP complement	M1 antagonist	M1 ag confirm	M4 ag counter
COc1ccc(NC(=O)C2=C(C)Nc3ncnn3C2c2ccccc2C(F)(F)F)c(OC)c1 (stereo not given)	2.4	-11	-7	0	-2	1.2	nt	nt
COCCNc1ncnc2c1cnn2Cc1ccc(Cl)cc1	0.18	-2	-2	3.1*	20	-0.96	?	-45
CC(C)(C)NC(=O)c1ccc2c(c1)N(CC(=O)N1CCN(c3ccc(F)cc3)CC1)C(=O)C(C)(C)O2	-1.1	-6	-12	0.11	13	0.038	nt	nt
CC(=O)c1ccc(NC(=O)Nc2ncn(Cc3cccc(C)c3)n2)cc1	0.96	-13	-3	-0.097	-8	-0.067	nt	nt
Cc1cc(C)c(NC(=O)C(C)c2cccc(C(=O)c3ccccc3)c2)c(C)c1 (stereo not given)	nt	-14	nt	nt	nt	nt	nt	nt
COc1ccc(-c2csc(N3CCN(C(=O)c4ccco4)CC3)n2)cc1	-0.08	-6	40	1.3	8	-0.76	nt	nt
c1ccc(-c2csc(N3CCOCC3)n2)cc1	nt	5	nt	nt	nt	nt	nt	nt
CCN(c1ccccc1)S(=O)(=O)c1ccc(F)c(C(=O)O)c1	0.48	0	-1	0.3	11	0.021	nt	nt
COc1ccccc1NC(=O)C(=O)N1N=C(C(C)C)CC1(O)C(F)(F)F (stereo not given)	nt	4	nt	nt	nt	nt	nt	nt
CCc1c(C)nc2ncnn2c1N1CCCC(C(=O)NCc2ccco2)C1 (stereo not given)	-0.71	4	-2	2.8*	0	-4.5*	?	-42
O=C(CCn1nc(-c2ccccc2)ccc1=O)N1CCN(c2ccccn2)CC1	1.1	-1	-4	3.9*	2	0.013	-2.2	-23
Cc1cccc(N/C(=N\S(=O)(=O)c2ccccc2)C(F)(F)F)c1	nt	9	nt	nt	nt	nt	nt	nt
COc1cc(C2C(C#N)=C(N)Oc3n[nH]c(C)c32)ccc1OC(=O)c1ccccc1 (stereo not given)	nt	-6	nt	nt	nt	nt	nt	nt
CC(CN1CCOCC1)(NS(=O)(=O)c1ccccc1)c1ccccc1 (stereo not given)	0.33	8	-7	18*	-1	-0.089	?	-37
C=CCn1c(SCC(=O)Nc2ncc(Cc3ccc(Br)cc3)s2)nnc1-c1ccncc1	nt	-7	nt	nt	nt	nt	nt	nt
C=C(C)COc1ccc(-c2[nH]ncc2-c2ccccc2OC)c(O)c1	0.88	26	38	0.44	1	0.53	nt	nt
C/C(O)=c1/ccc2cccc3nc(C)nc1c23	0.09	5	73*	114*	14	-0.86	896*	814*
CCOc1ccc(/C=c2\sc3nc(-c4ccco4)nn3c2=O)cc1OCC	-1.6	-14	9	105*	27	0.16	?	47
COC(=O)CCC(=O)NC(=S)Nc1cc(Cl)ccc1Cl	nt	-6	nt	nt	nt	nt	nt	nt
COC(=O)CSc1cc(SCC(=O)OC)c(C#N)c(SCC(=O)OC)c1	-0.2	-4	-10	9.5*	14	-1.1	-21	-64*
COc1ccc(CCN(Cc2cccs2)S(=O)(=O)c2ccc(-n3cnnn3)cc2)cc1OC	0.67	-18	17	4.5*	13	-0.32	?	-66*
N=c1sccn1CC(=O)Nc1cc(Cl)ccc1Oc1ccccc1	nt	27	nt	nt	nt	nt	nt	nt
CCOC(=O)c1c(NC(=O)c2nn(CC)cc2Br)c(C#N)cn1-c1ccccc1	-0.39	-9	19	3.1*	-3	-1.1	-3	-21
CCC(=O)N1CCc2cc(S(=O)(=O)Nc3ccc4c(c3)OCCO4)ccc21	0.46	-4	-5	nt	-4	nt	nt	nt
CC(=O)Oc1ccc2cc(-c3nc4ccccc4n3C)c(=O)oc2c1	3.5	-2	-7	5.8*	-2	0.27	45	16
SMILES	WNV protease inh	E coli WT exp	Ecoli tolC	M1 agonist	AP complement	M1 antagonist	M1 ag confirm	M4 ag counter
COc1cc(/C=N/N(C)c2ccccc2)cc(Cl)c1O	nt	6	nt	nt	nt	nt	nt	nt
COc1ccc(NC(=O)C2CCN(c3cc(C)nc(-c4ccccc4)n3)CC2)cc1	-1.7	-9	29	0.76	6	-1.5	nt	nt
CC1Cc2ccccc2N1C(=O)CCNS(=O)(=O)c1cccc2nsnc12 (stereo not given)	1.4	1	6	2.7*	13	-0.04	?	?
O=C1c2ccccc2S(=O)(=O)N1Cc1nc2ccccc2s1	0.0078	-14	5	-1.1	11	-0.13	nt	nt
O=C(NC1CCCC1)c1cnn2c(C(F)(F)F)cc(-c3ccc4c(c3)OCO4)nc12	0.37	3	14	14*	-12	-0.86	23	8.7
CC(=O)C1=C(O)C(=O)N(c2cccnc2)C1c1ccc(Cl)cc1 (stereo not given)	nt	-3	nt	nt	nt	nt	nt	nt
COc1ccc(-c2cc(C(F)(F)F)n3ncc(C(=O)NCc4ccco4)c3n2)cc1	-0.55	-4	10	2.9*	-19	-0.69	10	4.9
COc1ccc(C2C(C(=O)c3cccs3)=C(O)C(=O)N2c2nncs2)cc1 (stereo not given)	-0.94	-3	-22	93*	15	-0.11	439*	339*
CCN1CCN(Cc2c(C)[nH]c3ccc(OC)cc3c2=O)CC1	-0.45	-5	nt	0.89	7	0.13	nt	nt
O=C(O)c1ccc(CSCc2ccccc2F)o1	0.08	-6	14	6.8*	19	-1.1	-23	-32
O=C(NCc1ccccc1)N(Cc1nc2ccccc2c(=O)[nH]1)C1CCCC1	1.3	-1	1	4.2*	-20	-0.3	-12	-17
Cc1c(NC(=O)CSC2=C(C#N)C(c3ccccc3F)CC(=O)N2)c(=O)n(-c2ccccc2)n1C (stereo not given)	0.14	0	-6	3.4*	11	0.18	-27	?
O=C1C2CC=C(Cl)CC2C(=O)N1CC1Cc2ccccc2CO1 (stereo not given)	2.1	-3	34	2.2*	21	0.43	28	-18
CCOC(=O)c1cc(C#N)c(Oc2ccccc2OC)nc1-c1ccccc1	nt	-20	nt	nt	nt	nt	nt	nt
CCc1ccc(NC(=O)CNS(=O)(=O)c2c(C)noc2C)cc1	0.07	-3	5	-0.58	3	0.9	nt	nt
Cc1ccc2cc(C(c3nnnn3C3CCCC3)N(Cc3ccco3)Cc3cccs3)c(=O)[nH]c2c1 (stereo not given)	nt	-17	nt	nt	nt	nt	nt	nt
